This is a sample that favours compounds with a hit; in the whole collection about 3.6% have one here.
PAFAH1B3 FP inh: inhibitors of human PAFAH1B3; inhibition, % at 3.39 µM; Q15102; 340,000 compounds, 0.28% hits; recombinant PAFAH1B3, FP-rhodamine probe, fluorescence polarization;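 active means inhibition above the screen-wide average of all tested compounds plus 3 SD, cut at about 25% in these data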;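 further: 0% = enzyme with DMSO only and 100% = wells lacking PAFAH1B3 protein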
Target sequence (Q15102 whole entry, looked up): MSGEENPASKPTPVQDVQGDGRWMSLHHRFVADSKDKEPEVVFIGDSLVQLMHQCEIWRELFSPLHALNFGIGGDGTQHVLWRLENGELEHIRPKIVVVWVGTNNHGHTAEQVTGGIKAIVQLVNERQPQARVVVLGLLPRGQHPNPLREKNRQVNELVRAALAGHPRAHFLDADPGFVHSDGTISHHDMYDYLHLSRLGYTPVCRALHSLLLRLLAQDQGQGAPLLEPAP
PAFAH2 inh: inhibitors of human PAFAH2. Q99487. recombinant PAFAH2, FP-rhodamine activity probe, fluorescence polarization. inhibition, % at 3.39 µM. 340,000 compounds, 0.99% hits. AID 492956;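 active means inhibition above the mean over all tested compounds plus 3 SD, cut at about 30% in these data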;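 further: inhibitors block probe labeling of enzyme so polarization drops; 0% = enzyme with DMSO and 100% = wells lacking PAFAH2 protein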
IMP-1 inhibitor: blocks Pseudomonas aeruginosa IMP-1 metallo-beta-lactamase; purified IMP-1, nitrocefin hydrolysis, epi-absorbance fluorescence; inhibition, % at 5.6 µM; 290,000 compounds, 0.45% hits; AID 1556;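 active means inhibition above the mean plus 3 SD of all compounds in the same screening run, cut at about 4.5% in these data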;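 further: 0% = IMP-1 with DMSO and 100% = DMSO wells lacking enzyme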
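System: purified IMP-1; amount: IMP-1 0.2 nM before substrate addition; compound: single dose, 5.6 µM; times: 25 °C, 15 min preincubation, 25 min reaction; signal: Epi-absorbance via hydrolysed-nitrocefin quenching of white-plate fluorescence, 480/530 nm, EDTA stop; benchmarks: DMSO with and without IMP-1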
VIM-2 inh: blocks Pseudomonas aeruginosa VIM-2 metallo-beta-lactamase; purified VIM-2, nitrocefin hydrolysis, epi-absorbance fluorescence; inhibition, % at 5.6 µM; 290,000 compounds, 0.89% hits;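 active means inhibition above the mean of all tested compounds plus 3 SD, cutoff set per screening run, cut at about 7.5% in these data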;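 further: red hydrolysis product quenches plate fluorescence so inhibitors raise well fluorescence; 0% = enzyme with DMSO and 100% = DMSO without enzyme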
pPAFAH FP inh: inhibitors of human plasma PAF acetylhydrolase (pPAFAH) | Q13093 | recombinant pPAFAH, FP-rhodamine probe fluorescence polarization | inhibition, % at 3.39 µM | 330,000 compounds, 1.5% hits | AID 463082;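 active means inhibition above the mean inhibition across the screen plus 3 SD, cut at about 25% in these data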;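 further: inhibitors block binding of the rhodamine activity-based probe so polarization drops; 0% = enzyme with DMSO and 100% = wells lacking pPAFAH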
PAFAH1B2 FP inh: inhibitors of human PAFAH1B2; recombinant PAFAH1B2, FP-rhodamine activity probe, fluorescence polarization; 340,000 compounds, 1.2% hits; inhibition, % at 3.39 µM;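 active means inhibition above the mean of all tested compounds plus 3 SD, cut at about 24% in these data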;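 further: 0% = enzyme with DMSO and 100% = wells lacking PAFAH1B2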
Target sequence (P68402 whole entry, looked up): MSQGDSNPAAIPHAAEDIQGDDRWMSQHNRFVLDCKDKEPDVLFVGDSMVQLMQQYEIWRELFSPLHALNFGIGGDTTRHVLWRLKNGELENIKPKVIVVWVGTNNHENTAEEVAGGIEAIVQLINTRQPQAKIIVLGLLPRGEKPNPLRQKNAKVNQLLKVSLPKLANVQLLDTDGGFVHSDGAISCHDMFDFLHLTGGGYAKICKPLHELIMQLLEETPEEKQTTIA
* hit, by the source's call; nt = not tested or not shown.

SMILES | PAFAH1B3 FP inh | PAFAH2 inh | IMP-1 inhibitor | VIM-2 inh | pPAFAH FP inh | PAFAH1B2 FP inh
N#CC(=C=[N-])C1=C(C#N)C(c2ccccc2F)C([n+]2ccccc2)C(O)(C2CC2)N1 (configuration not stated) | 5 | 2 | 0 | -1 | 30* | -1
CCOC(=O)c1sc2cc([N+](=O)[O-])cc(SCCO)c2c1N | 4 | -8 | -3 | -2 | 3 | -5
C=CCNc1ccccc1S(=O)(=O)NCc1ccccc1 | 3 | 0 | nt | nt | 0 | 1
N#Cc1c(NC(=O)Cn2c(=O)oc3ccccc32)oc(-c2ccccc2)c1-c1ccccc1 | -8 | 15 | 0 | 4 | 22 | 40*
CC(=O)Nc1ccc2c(c1)C(N1CC3CCC(CC3)C1)c1ccccc1-2 (configuration not stated) | 9 | -9 | nt | nt | nt | 7
Nn1c(-c2cccc(O)c2)nnc1-c1cccc(O)c1 | 7 | 5 | nt | nt | nt | -2
CC(C)(C)c1ccc(Cn2c(=O)cnc3ccccc32)cc1 | 4 | 8 | -5 | -3 | 1 | 9
c1ccc2c(C[C@@H]3CNCCN3CCC34CC5CC(CC(C5)C3)C4)cccc2c1 | 4 | 0 | nt | nt | 5 | 2
Cc1ccccc1NC(=O)C1c2cccc[n+]2CC(=O)N1c1c(C)cccc1C (configuration not stated) | -1 | 5 | 14* | -1 | 7 | -1
CCCCC/C=C\C/C=C\C/C=C\C/C=C\CCCC(=O)O | nt | nt | nt | nt | 47* | nt
CC1(C)Cc2c(sc(NC(=O)COc3cccc4ccccc34)c2C#N)C(C)(C)N1 | -3 | 10 | 19* | 3 | 0 | -2
O=C(CSc1nnnn1-c1ccccc1)NC(=O)Nc1ccc2c(c1)OCCO2 | 1 | 4 | 5.6* | 1 | 1 | -1
Cc1ccc(CNC(=O)CO/N=C/c2ccc(C(C)(C)C)cc2)cc1 | 3 | -6 | 0 | -2 | 7 | 29*
O=C1CCc2cc(S(=O)(=O)NC3CCCCC3)ccc2N1 | 8 | 16 | nt | nt | 3 | 11
O=C(OCC(=O)c1ccc[nH]1)c1ccc([N+](=O)[O-])cc1 | 5 | 6 | nt | nt | 8 | 1
Oc1c(I)cc(Cl)c2cccnc12 | 16 | -1 | -4 | -4 | 31* | 11
CCOC(=O)c1c(C)[nH]c(C(=O)OCc2ccccc2F)c1C | 5 | 5 | 0 | 0 | 29* | 4
CC(=O)C1(C)C(=O)N(c2ccc(C)cc2)C(=O)N1c1ccc(C)cc1 (configuration not stated) | 9 | 0 | nt | nt | nt | 7
CCCCN(Cc1cc2cccc(C)c2[nH]c1=O)S(C)(=O)=O | 7 | -12 | -2 | -1 | 2 | -2
CCOC(=O)Cn1nc(-c2ccccc2)c2ccccc2c1=O | 3 | 11 | 5.2* | 1 | 6 | -2
CC(C)=C1C2CCC1C(C(=O)Nc1cc(C)cc(C)c1)C2C(=O)O (configuration not stated) | 2 | 1 | -2 | 9.4* | -1 | 2
COc1ccc(C2=[N+](C)CCn3cccc32)c(OC)c1 | 10 | -4 | 7.2* | 3 | -2 | 5
CCCn1c(=N)c(C#N)cc2c(=O)n3ccccc3nc21 | 4 | -1 | -2 | 1 | -1 | -6
CCOC(=O)c1sc(N=NC2=C(O)CCCC2=O)c(C(=O)OCC)c1C | 2 | 10 | -2 | -2 | 28* | -5
O=C(O)CC/C(=C\c1cccc(NC(=O)c2ccccc2Cl)c1)c1nc2ccccc2s1 | 3 | -8 | -1 | 0 | 11 | -1
SMILES | PAFAH1B3 FP inh | PAFAH2 inh | IMP-1 inhibitor | VIM-2 inh | pPAFAH FP inh | PAFAH1B2 FP inh
O=c1c(OC2OC(CO)C(O)C(O)C2OC2OC(CO)C(O)C(O)C2O)c(-c2ccc(O)cc2)oc2cc(O)cc(O)c12 (configuration not stated) | 3 | 1 | nt | nt | 11 | 5
COc1ccc(-c2n[nH]c(=S)n2-c2ccc(C)cc2C)cc1 | 3 | 5 | -3 | -3 | 3 | 5
O=C(OCC12CC3CC(CC(C3)C1)C2)c1ccc(NCc2cc(O)ccc2O)cc1 | -2 | 6 | nt | nt | nt | 5
COc1cc(CNCc2ccccn2)ccc1OCc1ccc(Cl)c(Cl)c1 | 4 | 3 | -5 | 10* | 4 | 1
CCC(=O)Nc1nc(C)c(-c2csc(Nc3cccc(O)c3)n2)s1 | 12 | 13 | -4 | -2 | 32* | 10
COc1ccc(C2C(C(=O)c3cccs3)=C(O)C(=O)N2c2nncs2)cc1 (configuration not stated) | 1 | 2 | -2 | 5 | 1 | 6
COc1ccc(C(=O)N[C@H](C(=O)NCCc2ccc3c(c2)OCCO3)C(C)C)cc1 | 0 | -2 | nt | nt | 3 | 0
O=S(=O)(c1ccc(Cl)cc1)N1CCN(Cc2ccncc2)CC1 | 6 | 1 | -3 | 0 | -1 | 24*
O=C1NC[C@@H](c2ccccc2)OC(=O)[C@H](Cc2ccc(F)cc2)C/C=C\C[C@H]1CC(=O)N(CCO)Cc1ccccc1 | 7 | 5 | nt | nt | -1 | 29*
COc1ccc(CNC(=O)C2CCN(S(=O)(=O)c3ccc4c(c3)CC(C)N4C(C)=O)CC2)cc1 (configuration not stated) | 10 | 0 | -2 | -5 | 1 | 6
CC(C)=CC(=O)Nc1nnc(C(C)C)s1 | -2 | -3 | -2 | -2 | 6 | 4
COc1ccc(-c2cc(C(F)(F)F)n3ncc(C(=O)NCc4ccco4)c3n2)cc1 | 1 | 3 | -4 | 8.2* | -3 | 1
COc1ccc(-c2[nH]c(-c3ccc(SC)cc3)nc2SCC(=O)Nc2nccs2)cc1 | 25 | -21 | -2 | 0 | 7 | 27*
COc1cc(NC(=O)Cn2c(-c3cncs3)nc3ccccc32)cc(OC)c1OC | 3 | -8 | -3 | 8.6* | 2 | 3
O=c1[nH]c(-c2ccccc2)ncc1OCc1ccccc1 | 7 | 2 | nt | nt | nt | 5
O=C(Nc1cccc(Cl)c1Cl)C1CCCC1 | 19 | 1 | nt | nt | 0 | 2
CCN(CC(=O)NCc1ccncc1)S(=O)(=O)c1ccc(OC)cc1 | 0 | -17 | -3 | 0 | 5 | 0
O=[N+]([O-])c1ccc(-c2ccc(C=Nc3cccc4ccccc34)o2)cc1 | 6 | 1 | 0 | 2 | 4 | 0
COc1cc(OC)cc(C(=O)N/N=C\c2ccoc2)c1 | 10 | -1 | -4 | -4 | 6 | -8
Oc1ccc(-c2onc(C(F)(F)F)c2-c2cscn2)c(O)c1 | 5 | 8 | -3 | -3 | 5 | 1
C=CC[C@H](CC(=O)NCCO)C(=O)N[C@H](COC(=O)[C@@H](CC=C)Cc1ccc(F)cc1)c1ccccc1 | 6 | -1 | nt | nt | 5 | 25*
CC1=NOC(=O)/C1=C\c1ccc(-c2ccc(Cl)cc2Cl)o1 | 9 | 25 | -2 | -1 | nt | 18
Cc1c(OCc2nn[nH]n2)ccc2c3c(c(=O)oc12)CCCC3 | 10 | 3 | -4 | 7.8* | 5 | 4

Source: PubChem
